IC50 and inhibition data for one molecule are collected here from ChEMBL document CHEMBL5329221, “A covalent fragment-based strategy targeting a novel cysteine to inhibit activity of mutant EGFR kinase” (RSC Med Chem, 2023).

The term IC50 denotes the concentration that inhibits the measured activity by half. One may read the inhibition as the share of the control response that was lost under treatment.

Test [1] addresses T1, Epidermal growth factor receptor (Homo sapiens, UniProt P00533, C797S/L858R/T790M). Put plainly: Inhibition of N-terminal His6-tagged human EGFR L858R/T790M/C797S mutant expressed in Sf9 cells assessed as decrease in substrate phosphorylation using Srctide as substrate preincubated for 60 mins followed by substrate addition in presence of 5uM of ATP and measured after 45 mins by microplate reader analysis.

For test [2], the system named is Epidermal growth factor receptor (Homo sapiens), P00533 [L858R,T790M]. Put plainly: Inhibition of human EGFR T790M/L858R mutant assessed as decrease in substrate phosphorylation using Srctide as substrate preincubated for 15 mins followed by substrate addition in presence of 1mM of ATP and measured after 45 mins by microplate reader analysis. The following applies: time 60.0 min. In outline: (§1)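 Panel format: compound at 1 µM final was preincubated 15 min with kinase in 20 mM HEPES pH 7.4, 5 mM MgCl2, 1 mM MnCl2, 0.003% Brij-35, 0.004% Tween-20, 2 mM DTT. ATP (1 mM) and Srctide (1.5 µM) were then added for 45 min. EDTA stop; mobility-shift read, ex 488/em 530 nm.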
Sequence of Epidermal growth factor receptor (Homo sapiens), P00533 [L858R,T790M] (P00533 whole entry T790M/L858R, looked up): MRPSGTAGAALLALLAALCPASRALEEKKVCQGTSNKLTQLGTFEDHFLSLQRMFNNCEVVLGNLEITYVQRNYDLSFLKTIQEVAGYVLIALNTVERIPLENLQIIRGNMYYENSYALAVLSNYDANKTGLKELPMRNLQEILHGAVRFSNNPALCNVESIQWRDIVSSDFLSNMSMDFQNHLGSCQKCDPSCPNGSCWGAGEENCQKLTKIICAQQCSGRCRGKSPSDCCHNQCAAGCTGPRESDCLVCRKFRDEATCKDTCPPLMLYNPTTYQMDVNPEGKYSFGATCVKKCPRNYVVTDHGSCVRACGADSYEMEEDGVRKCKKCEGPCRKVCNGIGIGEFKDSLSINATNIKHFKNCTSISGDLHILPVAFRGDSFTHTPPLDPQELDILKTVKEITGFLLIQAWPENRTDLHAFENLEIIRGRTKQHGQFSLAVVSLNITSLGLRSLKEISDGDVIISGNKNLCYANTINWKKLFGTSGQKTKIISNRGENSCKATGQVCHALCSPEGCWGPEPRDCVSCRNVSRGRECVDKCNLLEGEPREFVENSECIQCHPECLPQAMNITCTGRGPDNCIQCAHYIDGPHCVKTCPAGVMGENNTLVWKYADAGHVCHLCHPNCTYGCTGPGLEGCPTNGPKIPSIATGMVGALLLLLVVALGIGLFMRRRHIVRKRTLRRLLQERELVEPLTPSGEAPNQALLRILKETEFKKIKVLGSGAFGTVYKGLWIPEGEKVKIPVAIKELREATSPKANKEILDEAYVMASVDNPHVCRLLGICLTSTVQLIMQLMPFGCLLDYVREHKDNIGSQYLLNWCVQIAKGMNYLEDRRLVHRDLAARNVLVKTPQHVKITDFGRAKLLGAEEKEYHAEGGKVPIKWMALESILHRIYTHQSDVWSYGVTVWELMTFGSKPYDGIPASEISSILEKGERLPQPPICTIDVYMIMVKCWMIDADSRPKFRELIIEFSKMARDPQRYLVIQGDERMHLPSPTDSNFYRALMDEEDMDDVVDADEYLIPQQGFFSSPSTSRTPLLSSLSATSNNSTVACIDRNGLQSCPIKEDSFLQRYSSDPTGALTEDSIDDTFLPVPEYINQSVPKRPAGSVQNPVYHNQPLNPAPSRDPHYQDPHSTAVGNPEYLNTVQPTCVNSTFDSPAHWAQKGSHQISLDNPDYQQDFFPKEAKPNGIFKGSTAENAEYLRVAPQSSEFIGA

Test [3] concerns the target T2, Tyrosine-protein kinase JAK3 (Homo sapiens) (UniProt P52333).
T2 sequence (whole entry): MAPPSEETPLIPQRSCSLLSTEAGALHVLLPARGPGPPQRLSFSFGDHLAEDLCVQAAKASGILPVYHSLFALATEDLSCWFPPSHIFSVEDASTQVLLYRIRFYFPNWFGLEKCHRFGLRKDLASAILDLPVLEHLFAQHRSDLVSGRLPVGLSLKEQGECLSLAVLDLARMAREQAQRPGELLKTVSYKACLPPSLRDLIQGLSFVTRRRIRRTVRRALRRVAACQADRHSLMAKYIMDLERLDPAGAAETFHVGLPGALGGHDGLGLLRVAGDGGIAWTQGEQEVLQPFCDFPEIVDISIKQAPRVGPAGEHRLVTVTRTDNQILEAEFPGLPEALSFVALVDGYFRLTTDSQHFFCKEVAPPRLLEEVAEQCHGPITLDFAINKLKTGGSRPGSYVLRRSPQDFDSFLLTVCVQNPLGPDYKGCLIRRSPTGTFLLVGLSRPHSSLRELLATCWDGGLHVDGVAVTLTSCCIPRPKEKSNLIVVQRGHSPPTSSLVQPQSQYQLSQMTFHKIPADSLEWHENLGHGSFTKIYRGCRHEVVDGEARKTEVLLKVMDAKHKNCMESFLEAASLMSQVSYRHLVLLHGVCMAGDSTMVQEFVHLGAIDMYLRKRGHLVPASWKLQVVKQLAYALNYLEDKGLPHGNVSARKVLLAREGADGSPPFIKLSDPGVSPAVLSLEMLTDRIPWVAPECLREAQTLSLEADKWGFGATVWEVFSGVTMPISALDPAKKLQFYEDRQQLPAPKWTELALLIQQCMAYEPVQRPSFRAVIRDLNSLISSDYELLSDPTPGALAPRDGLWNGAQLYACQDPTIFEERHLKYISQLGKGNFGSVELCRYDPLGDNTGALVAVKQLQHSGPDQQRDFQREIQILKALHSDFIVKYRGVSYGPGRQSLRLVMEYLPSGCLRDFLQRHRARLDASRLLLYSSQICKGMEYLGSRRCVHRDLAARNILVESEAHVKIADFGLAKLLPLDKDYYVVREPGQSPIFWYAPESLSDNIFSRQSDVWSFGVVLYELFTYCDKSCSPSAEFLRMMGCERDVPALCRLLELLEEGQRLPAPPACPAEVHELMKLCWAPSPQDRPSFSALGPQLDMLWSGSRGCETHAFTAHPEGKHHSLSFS
Put plainly: Inhibition of human JAK3 assessed as decrease in substrate phosphorylation using Srctide as substrate preincubated for 15 mins followed by substrate addition in presence of 1mM of ATP and measured after 45 mins by microplate reader analysis. The following applies: time 60.0 min. In outline: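 JAK3 at 50 ng/mL was preincubated 15 min with 1 µM compound in 100 mM HEPES pH 7.4, 0.003% Brij-35, 0.004% Tween-20, 1 mM DTT. Then 1 mM ATP, 1.5 µM Srctide and 10 mM MgCl2 were added for 45 min. Mobility-shift read.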

Test [4] addresses T1, Epidermal growth factor receptor. The test can be described thus: Inhibition of N-terminal His6-tagged human EGFR L858R/T790M/C797S mutant expressed in Sf9 cells assessed as decrease in substrate phosphorylation using Srctide as substrate preincubated for 20 mins followed by substrate addition in presence of 5uM of ATP and measured after 45 mins by microplate reader analysis.

Test [5] has as its system Epidermal growth factor receptor (Homo sapiens), P00533 [UNDEFINED MUTATION]. The test can be described thus: Inhibition of human EGFR d746-750 mutant assessed as decrease in substrate phosphorylation using Srctide as substrate preincubated for 15 mins followed by substrate addition in presence of 1mM of ATP and measured after 45 mins by microplate reader analysis. To be noted: time 60.0 min. In outline: as §1

Test [6] has as its target T1, Epidermal growth factor receptor. The test can be described thus: Inhibition of N-terminal His6-tagged human EGFR L858R/T790M/C797S mutant expressed in Sf9 cells assessed as decrease in substrate phosphorylation using Srctide as substrate preincubated for 60 mins followed by substrate addition in presence of 1mM of ATP and measured after 45 mins by microplate reader analysis. In outline:
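Compound in DMSO was preincubated 0, 20 or 60 min with 250 pg/µL EGFR_TM (residues 694-1022) in 20 mM HEPES pH 7.4, 5 mM MgCl2, 1 mM MnCl2, 0.003% Brij-35, 0.004% Tween-20, 2 mM DTT. […] EDTA stop; phosphorylation read by mobility-shift chip, ex 488/em 530 nm.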

For test [7], the system named is Epidermal growth factor receptor (Homo sapiens), P00533 [L858R,T790M,C797S]. The test can be described thus: Inhibition of human EGFR T790M/C797S/L858R mutant assessed as decrease in substrate phosphorylation using Srctide as substrate preincubated for 15 mins followed by substrate addition in presence of 1mM of ATP and measured after 45 mins by microplate reader analysis. The following applies: time 60.0 min. In outline:
(§2)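 Compound at 1 µM final, 15 min preincubation with mutant EGFR in mutant-EGFR buffer (5 mM MgCl2, 1 mM MnCl2) at 200 ng/mL for T790M/C797S/L858R, 180 ng/mL for d746-750/T790M, and 350 ng/mL for d746-750/T790M/C797S. Then 1 mM ATP plus 1.5 µM Srctide for 45 min. Mobility-shift read.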

Test [8] relates to Epidermal growth factor receptor (Homo sapiens), P00533 [UNDEFINED MUTATION]. The test can be described thus: Inhibition of human EGFR d746-750/T790M/C797S mutant assessed as decrease in substrate phosphorylation using Srctide as substrate preincubated for 15 mins followed by substrate addition in presence of 1mM of ATP and measured after 45 mins by microplate reader analysis. To be noted: time 60.0 min. Summed up:
as §2

T1 sequence (P00533 25-1210 T790M/C797S/L858R limits assumed): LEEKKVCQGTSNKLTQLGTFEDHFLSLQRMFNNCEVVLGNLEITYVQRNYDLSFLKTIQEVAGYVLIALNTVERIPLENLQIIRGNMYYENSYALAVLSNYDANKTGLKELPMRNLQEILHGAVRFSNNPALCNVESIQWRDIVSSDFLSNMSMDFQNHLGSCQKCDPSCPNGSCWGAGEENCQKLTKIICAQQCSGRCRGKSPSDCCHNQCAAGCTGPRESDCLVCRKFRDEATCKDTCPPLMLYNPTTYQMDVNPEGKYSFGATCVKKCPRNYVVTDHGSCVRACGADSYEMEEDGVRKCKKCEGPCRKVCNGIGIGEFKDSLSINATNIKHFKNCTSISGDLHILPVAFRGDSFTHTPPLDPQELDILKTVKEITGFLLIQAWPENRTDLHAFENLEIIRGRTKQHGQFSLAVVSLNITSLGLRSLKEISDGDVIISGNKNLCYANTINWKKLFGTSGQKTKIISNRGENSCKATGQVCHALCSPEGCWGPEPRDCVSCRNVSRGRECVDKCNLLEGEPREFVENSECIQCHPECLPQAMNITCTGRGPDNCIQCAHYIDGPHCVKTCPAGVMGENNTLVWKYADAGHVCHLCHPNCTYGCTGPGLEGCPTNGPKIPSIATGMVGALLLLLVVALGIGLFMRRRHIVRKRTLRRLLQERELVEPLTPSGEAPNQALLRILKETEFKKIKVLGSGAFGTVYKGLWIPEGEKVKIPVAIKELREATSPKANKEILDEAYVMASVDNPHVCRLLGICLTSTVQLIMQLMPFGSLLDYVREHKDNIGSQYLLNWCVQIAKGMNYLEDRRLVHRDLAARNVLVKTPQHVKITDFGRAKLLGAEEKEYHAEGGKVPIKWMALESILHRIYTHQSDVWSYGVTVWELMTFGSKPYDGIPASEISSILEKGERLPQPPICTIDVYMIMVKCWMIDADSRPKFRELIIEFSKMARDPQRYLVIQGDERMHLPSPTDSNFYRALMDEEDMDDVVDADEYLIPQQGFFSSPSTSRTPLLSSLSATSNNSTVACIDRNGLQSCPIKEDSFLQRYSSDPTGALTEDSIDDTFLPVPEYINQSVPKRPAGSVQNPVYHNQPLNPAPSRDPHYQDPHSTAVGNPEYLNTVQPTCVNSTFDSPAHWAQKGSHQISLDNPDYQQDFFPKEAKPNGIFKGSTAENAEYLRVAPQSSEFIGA
Sequence of Epidermal growth factor receptor (Homo sapiens), P00533 [UNDEFINED MUTATION] (P00533 whole entry, looked up, stated change not applied): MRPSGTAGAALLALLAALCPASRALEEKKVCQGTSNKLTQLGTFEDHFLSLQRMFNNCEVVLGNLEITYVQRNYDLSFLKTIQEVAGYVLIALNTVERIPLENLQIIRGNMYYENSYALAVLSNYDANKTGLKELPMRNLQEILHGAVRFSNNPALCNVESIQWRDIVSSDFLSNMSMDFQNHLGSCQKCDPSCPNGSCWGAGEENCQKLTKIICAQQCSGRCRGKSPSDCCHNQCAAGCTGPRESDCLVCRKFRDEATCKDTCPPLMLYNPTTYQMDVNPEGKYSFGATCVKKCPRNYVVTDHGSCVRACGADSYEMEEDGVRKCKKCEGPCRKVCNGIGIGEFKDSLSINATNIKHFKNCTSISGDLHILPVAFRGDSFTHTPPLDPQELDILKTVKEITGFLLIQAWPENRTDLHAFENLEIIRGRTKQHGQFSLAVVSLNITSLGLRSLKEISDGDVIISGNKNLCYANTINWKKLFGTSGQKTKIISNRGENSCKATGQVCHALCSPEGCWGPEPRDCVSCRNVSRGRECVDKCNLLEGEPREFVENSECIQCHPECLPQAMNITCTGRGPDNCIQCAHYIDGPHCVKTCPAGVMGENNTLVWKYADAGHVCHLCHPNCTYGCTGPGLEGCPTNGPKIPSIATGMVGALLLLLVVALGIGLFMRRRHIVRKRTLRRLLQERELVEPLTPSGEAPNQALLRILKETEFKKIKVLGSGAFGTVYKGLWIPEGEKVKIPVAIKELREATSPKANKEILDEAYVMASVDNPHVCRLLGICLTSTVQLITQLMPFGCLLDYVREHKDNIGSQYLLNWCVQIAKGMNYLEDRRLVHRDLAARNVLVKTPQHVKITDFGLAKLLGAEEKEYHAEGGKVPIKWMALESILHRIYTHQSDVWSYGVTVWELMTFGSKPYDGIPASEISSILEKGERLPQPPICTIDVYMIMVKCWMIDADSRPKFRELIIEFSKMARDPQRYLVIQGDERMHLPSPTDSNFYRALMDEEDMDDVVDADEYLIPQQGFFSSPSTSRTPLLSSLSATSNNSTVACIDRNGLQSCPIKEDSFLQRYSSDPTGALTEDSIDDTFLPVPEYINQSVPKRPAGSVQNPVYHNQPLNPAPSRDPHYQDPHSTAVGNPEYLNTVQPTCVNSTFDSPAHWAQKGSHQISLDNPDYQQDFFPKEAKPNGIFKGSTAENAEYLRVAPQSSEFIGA
Sequence of Epidermal growth factor receptor (Homo sapiens), P00533 [L858R,T790M,C797S] (P00533 whole entry T790M/C797S/L858R): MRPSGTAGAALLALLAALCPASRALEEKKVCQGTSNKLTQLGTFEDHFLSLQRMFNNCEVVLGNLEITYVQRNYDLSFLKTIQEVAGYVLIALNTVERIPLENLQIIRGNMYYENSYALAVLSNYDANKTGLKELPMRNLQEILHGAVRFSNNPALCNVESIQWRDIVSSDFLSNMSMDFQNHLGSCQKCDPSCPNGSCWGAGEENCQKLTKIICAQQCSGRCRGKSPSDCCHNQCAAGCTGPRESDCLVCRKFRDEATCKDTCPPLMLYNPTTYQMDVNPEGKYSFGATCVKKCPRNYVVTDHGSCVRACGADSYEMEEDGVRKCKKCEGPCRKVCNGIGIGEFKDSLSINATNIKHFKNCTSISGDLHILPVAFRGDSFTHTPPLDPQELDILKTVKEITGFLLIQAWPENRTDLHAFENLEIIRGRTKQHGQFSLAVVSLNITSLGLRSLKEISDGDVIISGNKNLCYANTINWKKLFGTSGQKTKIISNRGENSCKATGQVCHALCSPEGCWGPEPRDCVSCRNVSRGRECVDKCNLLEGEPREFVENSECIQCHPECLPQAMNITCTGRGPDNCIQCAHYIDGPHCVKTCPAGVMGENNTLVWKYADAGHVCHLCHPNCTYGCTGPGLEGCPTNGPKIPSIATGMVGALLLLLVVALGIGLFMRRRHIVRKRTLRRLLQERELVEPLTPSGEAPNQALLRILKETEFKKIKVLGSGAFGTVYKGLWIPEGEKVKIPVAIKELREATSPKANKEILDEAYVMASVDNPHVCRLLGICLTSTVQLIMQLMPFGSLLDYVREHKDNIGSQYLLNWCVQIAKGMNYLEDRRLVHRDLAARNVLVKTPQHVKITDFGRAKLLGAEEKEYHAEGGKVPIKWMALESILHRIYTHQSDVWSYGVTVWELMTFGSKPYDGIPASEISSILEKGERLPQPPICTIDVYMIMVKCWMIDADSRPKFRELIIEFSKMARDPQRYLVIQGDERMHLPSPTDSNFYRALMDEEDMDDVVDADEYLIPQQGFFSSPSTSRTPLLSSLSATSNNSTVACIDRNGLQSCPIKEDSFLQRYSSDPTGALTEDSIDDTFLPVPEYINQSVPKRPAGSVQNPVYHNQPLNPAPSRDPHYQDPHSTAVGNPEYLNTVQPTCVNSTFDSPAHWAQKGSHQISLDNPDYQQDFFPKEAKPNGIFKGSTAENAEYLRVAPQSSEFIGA

For the molecule `C=CC(=O)Nc1cc(-c2cn(C)c3ccccc23)ncn1`, the IC50 in test [1] came to 167 nM; in test [4], 239 nM; in test [6] it was 150 nM. For the same molecule, the inhibition in test [2] was greater than 80%; in test [3], 74.2%; in test [5], greater than 80%; in test [7] it was greater than 80%; in test [8] it was greater than 80%.
